Source: ChEMBL document CHEMBL4425140, “Discovery of a Potent and Selective Coactivator Associated Arginine Methyltransferase 1 (CARM1) Inhibitor by Virtual Screening” (J Med Chem, 2016)
The source made the active and inactive calls. The calls are words filed in the database; no cut-off is given here.

Legend:
[1] = target: Protein arginine N-methyltransferase 6 (Homo sapiens, UniProt Q96LA8); test: Inhibition of PRMT6 (unknown origin)
[2] = target: T1, Histone-arginine methyltransferase CARM1 (Homo sapiens, UniProt Q86X55); test: Inhibition of full-length Halo-tagged human CARM1 (1 to 608 residues) expressed in 293-F cells using [3H]-SAM and biotinylated histone peptides by scintillation proximity based radiometric assay; type: cell-based
T1 sequence (Q86X55 whole entry): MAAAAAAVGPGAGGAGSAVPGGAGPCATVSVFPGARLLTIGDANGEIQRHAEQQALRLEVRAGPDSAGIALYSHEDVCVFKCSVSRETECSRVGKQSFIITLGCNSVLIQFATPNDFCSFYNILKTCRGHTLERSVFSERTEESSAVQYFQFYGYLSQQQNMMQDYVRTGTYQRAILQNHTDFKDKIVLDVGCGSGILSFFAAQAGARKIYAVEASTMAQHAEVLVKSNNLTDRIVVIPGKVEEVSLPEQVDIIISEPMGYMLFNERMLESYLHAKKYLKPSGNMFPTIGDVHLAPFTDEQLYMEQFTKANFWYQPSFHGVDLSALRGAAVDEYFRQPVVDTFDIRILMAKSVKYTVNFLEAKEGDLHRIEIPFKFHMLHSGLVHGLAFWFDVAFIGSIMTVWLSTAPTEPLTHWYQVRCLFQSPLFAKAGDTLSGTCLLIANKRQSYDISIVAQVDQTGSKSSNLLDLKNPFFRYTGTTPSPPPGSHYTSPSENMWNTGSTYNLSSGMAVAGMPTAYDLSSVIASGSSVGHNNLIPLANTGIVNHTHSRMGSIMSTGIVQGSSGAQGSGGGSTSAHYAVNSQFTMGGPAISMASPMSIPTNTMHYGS

[3] = target: Protein arginine N-methyltransferase 8 (Homo sapiens, UniProt Q9NR22); test: Inhibition of PRMT8 (unknown origin)
Chain of Protein arginine N-methyltransferase 8 (Q9NR22 whole entry, the tested form may be a part): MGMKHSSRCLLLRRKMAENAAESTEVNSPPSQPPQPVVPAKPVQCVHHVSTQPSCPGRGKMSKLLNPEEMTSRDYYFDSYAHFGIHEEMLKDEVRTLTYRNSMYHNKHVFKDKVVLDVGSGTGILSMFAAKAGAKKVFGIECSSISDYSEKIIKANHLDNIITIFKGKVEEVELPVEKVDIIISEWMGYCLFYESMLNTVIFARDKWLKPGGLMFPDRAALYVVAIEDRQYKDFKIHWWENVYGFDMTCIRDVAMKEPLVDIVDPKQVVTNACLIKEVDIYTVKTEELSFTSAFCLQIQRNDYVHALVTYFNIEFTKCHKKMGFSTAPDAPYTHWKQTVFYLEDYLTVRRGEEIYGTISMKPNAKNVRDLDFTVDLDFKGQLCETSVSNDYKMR

[4] = target: T2, Histone-arginine methyltransferase CARM1 (Homo sapiens) (UniProt Q86X55); test: Inhibition of full-length Halo-tagged human CARM1 (1 to 608 residues) expressed in 293-F cells at 10 uM using [3H]-SAM and biotinylated histone peptides by scintillation proximity based radiometric assay; type: cell-based
T2 sequence (whole entry): T1 sequence (Q86X55 whole entry)
Procedure, shortened: (§1)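 Radiometric scintillation proximity assay. Tag-cleaved full-length human CARM1 (1–608) at 25 nM, with 0.7 μM C-terminally biotinylated H3 1–25 peptide and 1.9 μM [3H]-SAM in 20 mM bicine pH 8.5. Transfer of tritiated methyl to the peptide counted as cpm. Single compound concentration per line.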

[5] = target: T2, Histone-arginine methyltransferase CARM1 (Homo sapiens); test: Inhibition of full-length Halo-tagged human CARM1 (1 to 608 residues) expressed in 293-F cells at 50 uM using [3H]-SAM and biotinylated histone peptides by scintillation proximity based radiometric assay; type: cell-based; procedure, shortened: as §1
[6] = target: T1, Histone-arginine methyltransferase CARM1; test: Binding affinity to full-length Halo-tagged human CARM1 (1 to 608 residues) expressed in 293-F cells by surface plasmon resonance assay
Procedure, shortened: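 About 4500 RU of CARM1 amine-coupled to a CM5 chip, blank cell used for reference subtraction. Compounds serially diluted in DMSO, then into HBS-EP buffer at 5% DMSO final. Contact time 30 s at 75 μL/min.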

[7] = target: T2, Histone-arginine methyltransferase CARM1 (Homo sapiens); test: Binding affinity to full-length Halo-tagged human CARM1 (1 to 608 residues) expressed in 293-F cells assessed as change in melting temperature by Sypro orange dye based differential scanning fluorimetry; type: cell-based
[8] = target: T2, Histone-arginine methyltransferase CARM1 (Homo sapiens); test: Binding affinity to full-length Halo-tagged human CARM1 (1 to 608 residues) expressed in 293-F cells assessed as change in aggregation temperature by differential static light scattering; type: cell-based
Procedure, shortened: (§2)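 Full-length human CARM1 (residues 1–608) expressed as a HaloTag fusion in FreeStyle 293-F cells, HaloTag-purified, tag removed with TEV. Heated from 30 to 80 °C at 1 °C/min; aggregation temperature shift read by static light scattering.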

[9] = target: T2, Histone-arginine methyltransferase CARM1 (Homo sapiens); test: Binding affinity to full-length Halo-tagged human CARM1 (1 to 608 residues) expressed in 293-F cells assessed as change in melting temperature in presencee of SAM by Sypro orange dye based differential scanning fluorimetry; type: cell-based
[10] = target: T2, Histone-arginine methyltransferase CARM1 (Homo sapiens); test: Binding affinity to full-length Halo-tagged human CARM1 (1 to 608 residues) expressed in 293-F cells assessed as change in aggregation temperature in presence of SAM by differential static light scattering; type: cell-based; procedure, shortened: as §2
[11] = Selectivity index, ratio of IC50 for RMT6 (unknown origin) to IC50 for full-length Halo-tagged human CARM1 (1 to 608 residues) expressed in 293-F cells; type: cell-based
[12] = target: Protein arginine N-methyltransferase 1 (Homo sapiens, UniProt Q99873); test: Inhibition of PRMT1 (unknown origin)
Chain of Protein arginine N-methyltransferase 1 (Q99873 whole entry): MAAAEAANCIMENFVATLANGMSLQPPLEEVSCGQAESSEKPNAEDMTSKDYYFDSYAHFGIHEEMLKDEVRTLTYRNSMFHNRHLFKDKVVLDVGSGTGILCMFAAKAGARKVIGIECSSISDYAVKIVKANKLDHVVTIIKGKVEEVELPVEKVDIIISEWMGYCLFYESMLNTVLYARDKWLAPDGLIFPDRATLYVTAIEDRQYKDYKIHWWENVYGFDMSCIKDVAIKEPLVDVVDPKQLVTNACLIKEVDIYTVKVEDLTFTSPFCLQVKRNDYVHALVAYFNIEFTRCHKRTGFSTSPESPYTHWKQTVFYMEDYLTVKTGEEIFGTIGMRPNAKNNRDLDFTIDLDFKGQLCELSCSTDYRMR

[13] = target: Protein arginine N-methyltransferase 3 (Homo sapiens, UniProt O60678); test: Inhibition of PRMT3 (unknown origin)
Chain of Protein arginine N-methyltransferase 3 (O60678 whole entry): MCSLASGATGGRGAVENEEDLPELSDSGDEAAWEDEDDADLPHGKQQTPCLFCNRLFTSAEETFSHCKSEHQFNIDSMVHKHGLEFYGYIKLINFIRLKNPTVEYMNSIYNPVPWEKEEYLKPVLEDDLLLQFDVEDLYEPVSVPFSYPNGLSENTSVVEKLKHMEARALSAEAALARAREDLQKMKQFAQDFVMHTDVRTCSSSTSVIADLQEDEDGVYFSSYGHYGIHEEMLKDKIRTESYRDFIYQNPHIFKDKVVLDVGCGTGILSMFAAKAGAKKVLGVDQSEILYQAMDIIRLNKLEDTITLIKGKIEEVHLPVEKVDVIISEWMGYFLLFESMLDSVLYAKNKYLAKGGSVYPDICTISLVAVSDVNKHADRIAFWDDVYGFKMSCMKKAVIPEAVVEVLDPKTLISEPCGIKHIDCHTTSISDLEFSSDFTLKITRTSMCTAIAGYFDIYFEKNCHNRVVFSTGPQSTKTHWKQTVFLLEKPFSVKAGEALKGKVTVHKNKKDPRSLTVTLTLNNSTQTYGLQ

[14] = target: Protein arginine N-methyltransferase 5 (Homo sapiens, UniProt O14744); test: Inhibition of PRMT5 (unknown origin)
Chain of Protein arginine N-methyltransferase 5 (O14744 whole entry): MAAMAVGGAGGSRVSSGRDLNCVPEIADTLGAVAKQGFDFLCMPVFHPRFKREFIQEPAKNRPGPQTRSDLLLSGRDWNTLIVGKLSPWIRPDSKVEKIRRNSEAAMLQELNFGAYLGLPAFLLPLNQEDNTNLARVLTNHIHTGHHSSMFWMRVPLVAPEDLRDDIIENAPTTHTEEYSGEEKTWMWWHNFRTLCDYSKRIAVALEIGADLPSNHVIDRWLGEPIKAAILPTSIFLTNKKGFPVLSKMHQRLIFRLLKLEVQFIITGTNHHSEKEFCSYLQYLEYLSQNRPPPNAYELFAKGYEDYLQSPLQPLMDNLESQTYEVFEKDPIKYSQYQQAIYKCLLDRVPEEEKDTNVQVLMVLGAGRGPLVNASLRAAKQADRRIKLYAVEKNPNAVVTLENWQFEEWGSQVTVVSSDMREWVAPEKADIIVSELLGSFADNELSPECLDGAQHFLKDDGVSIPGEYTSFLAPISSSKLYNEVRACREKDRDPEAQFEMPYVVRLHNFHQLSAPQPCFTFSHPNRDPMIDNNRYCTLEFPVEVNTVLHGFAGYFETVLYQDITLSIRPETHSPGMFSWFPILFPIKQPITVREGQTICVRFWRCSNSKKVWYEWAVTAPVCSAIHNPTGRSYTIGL

[15] = target: T3, Protein arginine N-methyltransferase 7 (Homo sapiens, UniProt Q9NVM4); test: Inhibition of PRMT7 (unknown origin)
T3 sequence (Q9NVM4 whole entry): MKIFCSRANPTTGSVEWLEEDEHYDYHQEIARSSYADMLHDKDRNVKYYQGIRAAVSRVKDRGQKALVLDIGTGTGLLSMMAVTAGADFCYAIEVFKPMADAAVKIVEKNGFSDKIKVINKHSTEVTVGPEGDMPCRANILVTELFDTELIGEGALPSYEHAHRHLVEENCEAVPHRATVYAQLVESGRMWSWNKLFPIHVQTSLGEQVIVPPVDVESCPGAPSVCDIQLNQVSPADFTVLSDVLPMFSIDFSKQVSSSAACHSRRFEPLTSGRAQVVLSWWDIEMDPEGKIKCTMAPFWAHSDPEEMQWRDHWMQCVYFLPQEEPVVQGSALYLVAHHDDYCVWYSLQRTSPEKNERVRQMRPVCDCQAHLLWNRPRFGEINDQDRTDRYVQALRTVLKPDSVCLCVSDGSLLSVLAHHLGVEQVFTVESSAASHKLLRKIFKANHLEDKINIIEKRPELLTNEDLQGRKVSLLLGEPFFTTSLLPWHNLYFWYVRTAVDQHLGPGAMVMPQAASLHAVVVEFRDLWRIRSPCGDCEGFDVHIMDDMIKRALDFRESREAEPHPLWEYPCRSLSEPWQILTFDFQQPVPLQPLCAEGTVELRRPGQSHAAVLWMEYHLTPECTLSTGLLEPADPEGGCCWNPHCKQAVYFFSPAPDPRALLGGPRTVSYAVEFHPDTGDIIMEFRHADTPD

[16] = target: T2, Histone-arginine methyltransferase CARM1 (Homo sapiens); test: Non-competitive inhibition of full-length Halo-tagged human CARM1 (1 to 608 residues) expressed in 293-F cells using [3H]-SAM and increasing biotinylated histone peptides by scintillation proximity based radiometric assay; type: cell-based
[17] = target: T2, Histone-arginine methyltransferase CARM1 (Homo sapiens); test: Non-competitive inhibition of full-length Halo-tagged human CARM1 (1 to 608 residues) expressed in 293-F cells using increasing [3H]-SAM and biotinylated histone peptides by scintillation proximity based radiometric assay; type: cell-based
[18] = target: T2, Histone-arginine methyltransferase CARM1 (Homo sapiens); test: Inhibition of CARM1 in HEK293 cells assessed as reduction in BAF155 methylation at 1 uM incubated for 48 hrs by SDS-PAGE and immunoblotting
[19] = target: T2, Histone-arginine methyltransferase CARM1 (Homo sapiens); test: Inhibition of CARM1 in HEK293 cells assessed as reduction in BAF155 methylation at 10 uM incubated for 48 hrs by SDS-PAGE and immunoblotting

Chain of Protein arginine N-methyltransferase 6 (Q96LA8 whole entry, the tested form may be a part): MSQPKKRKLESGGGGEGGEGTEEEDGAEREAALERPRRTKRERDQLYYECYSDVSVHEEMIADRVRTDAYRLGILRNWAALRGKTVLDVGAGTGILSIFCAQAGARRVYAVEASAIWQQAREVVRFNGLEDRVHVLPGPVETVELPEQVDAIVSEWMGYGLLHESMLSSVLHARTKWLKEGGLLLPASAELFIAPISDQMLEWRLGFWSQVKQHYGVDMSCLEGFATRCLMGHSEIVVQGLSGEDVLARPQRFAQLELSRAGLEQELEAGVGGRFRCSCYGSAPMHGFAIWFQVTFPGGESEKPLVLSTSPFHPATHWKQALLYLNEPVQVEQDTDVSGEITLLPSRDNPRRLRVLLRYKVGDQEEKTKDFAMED

NCC(=O)NCc1cccnc1Oc1ccc(F)cc1F
IC50 [1]: Not Active

C[C@H](N)C(=O)NCc1cccnc1N(C)Cc1ccccc1
IC50 ([2]; read-out: IC50): > 30 µM | IC50 [1]: Not Active | IC50 [3]: Not Active | inhibition [4]: Active | inhibition [5]: Active

Cc1cc(C)n(-c2ccc(CNC(=O)C(C)N)cc2)n1 (configuration not stated)
IC50 [2]: Not Active | IC50 [1]: Not Active

Cc1cc(OCCNCCN)ccc1C(C)C
IC50 ([2]; read-out: IC50): 16.6 µM | IC50 [1]: Not Active | IC50 [3]: Not Active | Kd [6]: Not Active

CN(CCN)Cc1ccccc1
IC50 ([2]; read-out: IC50): 7.5 µM | IC50 ([1]; read-out: IC50): 2.5 µM | IC50 ([3]; read-out: IC50): 6 µM | inhibition [4]: Active | inhibition [5]: Active

CC(C)(N)C(=O)NCc1cccnc1Oc1ccc(F)cc1F
IC50 [2]: Not Active | IC50 [1]: Not Active

C[C@H](N)C(=O)NCc1cccnc1Oc1ccc(F)cc1F
IC50 ([2]; read-out: IC50): 1.9 µM | IC50 ([1]; read-out: IC50): 14 µM | IC50 [3]: Not Active | inhibition [4]: Active | inhibition [5]: Active | ΔTm [7]: 2.1 °C | ΔTm [8]: 1.9 °C | Activity [9]: Active | Activity [10]: Active | Kd ([6]; read-out: Kd): 9 µM

CNCCNC1CCN(c2cccc(-c3ccnc(C)n3)c2)CC1
IC50 ([2]; read-out: IC50): 11.1 µM | IC50 ([1]; read-out: IC50): 8.9 µM | IC50 ([3]; read-out: IC50): 26 µM | inhibition [4]: Active | inhibition [5]: Active

CNCCN1CCCC1
IC50 ([2]; read-out: IC50): 3.1 µM | IC50 ([1]; read-out: IC50): 1.9 µM | IC50 ([3]; read-out: IC50): 10 µM | inhibition [4]: Active | inhibition [5]: Active

CC(N)C(=O)NCc1ccccc1 (configuration not stated)
IC50 ([2]; read-out: IC50): > 20 µM | IC50 [1]: Not Active | IC50 [3]: Not Active | inhibition [4]: Active | inhibition [5]: Active

Cc1cc(C)cc(Oc2ccc(CNC(=O)[C@H](C)N)cc2C)c1
IC50 ([2]; read-out: IC50): 0.05 µM | IC50 ([1]; read-out: IC50): 5.2 µM | IC50 ([3]; read-out: IC50): > 50 µM | Ratio IC50 [11]: > 100 | IC50 [12]: > 100 µM | IC50 [13]: > 100 µM | IC50 [14]: > 100 µM | IC50 [15]: > 100 µM | inhibition [16]: Active | inhibition [17]: Active | inhibition [18]: inactive | inhibition [19]: inactive

CNCC(=O)NCc1cccnc1Oc1ccc(F)cc1F
IC50 [2]: Not Active | IC50 [1]: Not Active

CN[C@@H](C)C(=O)NCc1cccnc1Oc1ccc(F)cc1F
IC50 [2]: Not Active | IC50 [1]: Not Active

C[C@@H](N)C(=O)NCc1cccnc1Oc1ccc(F)cc1F
IC50 ([2]; read-out: IC50): > 40 µM | IC50 [1]: Not Active

CC(Cc1c[nH]c2ccccc12)NC(=O)CN (configuration not stated)
IC50 ([2]; read-out: IC50): > 65 µM | IC50 [1]: Not Active | IC50 [3]: Not Active | inhibition [4]: Active | inhibition [5]: Active

CCC(c1ccc(OC)cc1)N(C)CCN (configuration not stated)
IC50 [2]: Not Active | IC50 ([1]; read-out: IC50): > 25 µM | IC50 [3]: Not Active

NCC(=O)NCCc1ccccc1
IC50 ([2]; read-out: IC50): 20.5 µM | IC50 [1]: Not Active | IC50 [3]: Not Active | Kd [6]: Not Active

NC1(C(=O)NCc2cccnc2Oc2ccc(F)cc2F)CC1
IC50 [2]: Not Active | IC50 [1]: Not Active

NCCN1CCC(c2nnc(Cn3ccnc3)n2C2CC2)CC1
IC50 ([2]; read-out: IC50): > 50 µM | IC50 [1]: Not Active | IC50 [3]: Not Active | inhibition [4]: Active | inhibition [5]: Active

CNCCN1CCC(OCc2ccccc2)CC1
inhibition [19]: Active
